rCAG binder: molecules binding r(CAG) RNA repeats; r(CAG) RNA repeat, TO-PRO-1 dye displacement fluorescence; inhibition, % at 3 µM; actives 1.3% (n = 370,000); AID 651821;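 active means inhibition above the plate cutoff, the mean of all test compounds on that plate plus 3 SD, cut at about 35% in these data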;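 further: 0% = DMSO alone and 100% = 100 µM mitoxantrone as full dye displacement; higher means more dye released from RNA so lower well fluorescence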
TCR-CD3 inh: human TCR-CD3 binding inhibition. actives 0.37% (n = 360,000). TAMRA-labeled TCR probe fluorescence, biochemical. inhibition, % at 9.4 µM; in the data active means inhibition above about 19%;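 further: recombinant mutant TCR 2C K166C tagged with TAMRA read by polarization; 0% = receptor in buffer alone and 100% = receptor with positive control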
SIAE primary: blocks human sialic acid acetylesterase. Q9HAT2. SIAE FP-Rh probe binding, fluorescence polarization. inhibition, % at 9.66 µM. actives 0.69% (n = 370,000). AID 1053197;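 active means inhibition above a cutoff: mean of compounds within the control limits plus 3 SD of those, cut at about 17% in these data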;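 further: 0% = plate median of compound wells and 100% = probe without SIAE protein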
PRMT1 FP inh: inhibitors of human PRMT1; recombinant PRMT1, activity-based probe fluorescence polarization; inhibition, % at 2.79 µM; actives 1.3% (n = 370,000);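 active means inhibition above about 21% made by adding two undisclosed values, limit read from the data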
Target sequence (Q99873 whole entry, looked up): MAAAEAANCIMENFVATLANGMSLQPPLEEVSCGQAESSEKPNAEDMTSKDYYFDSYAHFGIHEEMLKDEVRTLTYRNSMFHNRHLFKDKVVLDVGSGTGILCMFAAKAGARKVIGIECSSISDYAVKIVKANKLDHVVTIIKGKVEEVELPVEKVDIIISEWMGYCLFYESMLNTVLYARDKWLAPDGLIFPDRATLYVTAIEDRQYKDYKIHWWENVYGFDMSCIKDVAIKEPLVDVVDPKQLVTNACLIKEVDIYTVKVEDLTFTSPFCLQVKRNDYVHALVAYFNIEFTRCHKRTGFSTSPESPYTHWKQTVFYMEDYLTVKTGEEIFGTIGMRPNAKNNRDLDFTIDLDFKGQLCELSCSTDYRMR
ABHD4 inh: inhibitors of mouse ABHD4; purified mABHD4, FP-Rh probe fluorescence polarization; inhibition, % at 8.92 µM; actives 0.54% (n = 370,000);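 active means inhibition exceeding the mean over every tested compound plus 3 SD, cut at about 30% in these data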;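 further: 0% = plate median of compound wells and 100% = S159A mutant with DMSO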
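System: mouse ABHD4 enzyme, wild type / Medium: HEPES pH 7.0, NaCl, Pluronic buffer / Reagent: FP-Rh activity-based fluorescent probe / Control set: S159A mutant high control, sample median low control / Detection: fluorescence polarization with parallel and perpendicular emission, 525/598 nm / Schedule: 45 min + 60 min at 25 °C / Compound dosing: 8.92 µM, single dose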
rCAG bind conf: r(CAG) RNA repeat binding, confirmation; TO-PRO-1 dye displacement fluorescence; actives 70% (n = 4,300); shares compounds with rCAG binder; inhibition, % at 3 µM;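 active means inhibition above a per-plate cutoff, the mean inhibition of sample wells plus 3 SD, cut at about 35% in these data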;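 further: loss of TO-PRO-1 fluorescence as compound displaces dye from 1x1 AA loop RNA; 0% = DMSO only wells and 100% = 100 µM mitoxantrone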
DNA CAG counter: DNA CAG dye complex inhibition counter-screen; shares compounds with rCAG binder; d(CAG) DNA oligo TO-PRO-1 dye displacement, fluorescence; inhibition, % at 3 µM; actives 94% (n = 4,300); AID 652068;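 active means inhibition above its plate's cutoff, the mean test-well inhibition plus 3 SD, cut at about 4.8% in these data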;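 further: 0% = DNA dye mix with DMSO and 100% = 100 µM mitoxantrone; hits displace the dye from DNA and so lower well fluorescence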
dCAG dye DR: DNA CAG dye complex inhibition, dose response counter-screen. shares compounds with rCAG binder. actives 20% (n = 250). DNA CAG/GTC duplex TO-PRO-1 dye displacement fluorescence. IC50, µM; in the data active means IC50 below about 10 µM
The depositor's hits bear a star; i = inactive; x = no result shown. Shown are actives, neighbours in structure and some others; about 3.3% of the full set was active somewhere.

SMILES	rCAG binder	TCR-CD3 inh	SIAE primary	PRMT1 FP inh	ABHD4 inh	rCAG bind conf	DNA CAG counter	others
CCN(CC)C(=O)C(=O)c1cccn1-c1c(Cl)cccc1C#N	36*	3	3	-6	-4	3	2
O=C(O)CCC(=O)N1CCc2cc(S(=O)(=O)N(CCc3ccccc3)Cc3ccccc3)ccc21	63*	4	-14	2	-35	70*	30*	dCAG dye DR=i
COc1cc(/C=N/NC(=S)Nc2cccc(S(=O)(=O)N(C)C)c2)cc(OC)c1O	6	0	5	-2	13	x	x
COc1cccc(C(=O)Nc2nnc(SCC(=O)NC3CCCC3)s2)c1	0	-1	8	3	3	x	x
CCOC(=O)c1sc(NC(=O)Nc2ccc(Cl)cc2)nc1C	36*	1	0	5	-1	36*	25*
CCOC(=O)N1CCN(C(=O)C(CC)c2ccccc2)CC1 (stereo unspecified)	39*	4	9	0	3	6	1
CC(=O)NS(=O)(=O)c1ccc(N=c2ssc3c2-c2ccc(C)cc2NC3(C)C)cc1	61*	1	2	1	16	52*	21*
COc1cc(NS(=O)(=O)c2ccc(NC(=O)COc3ccc(C)cc3C)cc2)nc(OC)n1	45*	2	-3	0	0	46*	14*
C/C(=N\N=C(/N)SC1CC(=O)N(c2ccccc2)C1=O)c1cccs1 (stereo unspecified)	42*	6	-3	0	-11	35*	8.3*
CC(C)CN1C(=O)[C@@]2(CC(=O)N(C)C2c2ccccc2)c2cc(-n3cc(CCc4ccccc4)nn3)ccc21 (stereo partly specified)	4	x	-4	-5	-5	x	x
O=C(N/N=C/c1ccc([N+](=O)[O-])o1)c1sc2ccccc2c1Cl	36*	7	-1	15	27	39*	18*
O=S1(=O)c2c(cccc2N2CCC[C@H]2CO)O[C@@H]2CCN1C2	6	x	0	0	6	x	x
NNC(=S)NC1CC2CC1C1C=CCC21 (stereo unspecified)	1	-7	2	1	-5	x	x
COc1cccc(/C=N/NC(=O)c2ccc3nc[nH]c3c2)c1O	3	-19	-42	3	7	x	x
O=C(O)c1ccc2c(c1)S(=O)(=O)c1cc(N3CCN(c4cnccn4)CC3)ccc1C2=O	35*	5	-10	-1	9	46*	14*
NNC(=O)c1oc2nc(-c3ccccc3)cc(-c3ccccc3)c2c1N	12	15	7	-2	16	x	x
CN(C)C(=O)c1cccc(-c2cnc3c(NC=O)cc(-c4ccccc4Cl)cn23)c1	6	-5	-8	4	-1	x	x
COc1cc(/C=C2\SC(=O)NC2=O)ccc1Oc1ccc([N+](=O)[O-])cc1[N+](=O)[O-]	52*	6	-17	1	-18	72*	33*	dCAG dye DR=i
O=C(N/N=C\C=C\c1ccco1)c1cc(-c2ccc3ccccc3c2)n[nH]1	44*	5	-7	8	-35	34	20*
O=[N+]([O-])c1cccc(-c2csc(Nc3ccccc3)n2)c1	9	-5	2	1	10	x	x
C/C(=N\NC(=O)Cc1cc(=O)[nH][nH]1)c1ccc([N+](=O)[O-])cc1	0	x	11	2	5	x	x
O=C(O)/C(=C\c1ccc(-c2ccccc2[N+](=O)[O-])o1)c1ccccc1	19	3	9	2	12	x	x
COc1cc(NS(=O)(=O)c2ccc(NC(=S)NC(=O)COc3ccccc3OC)cc2)nc(OC)n1	44*	4	0	-5	-2	59*	24*
CCOc1ccc(/C=C2\SC(=S)N(NS(=O)(=O)c3ccccc3)C2=O)cc1OC	79*	-5	-16	9	11	71*	35*
O=C(O)/C(=C\c1ccc(Cl)c([N+](=O)[O-])c1)c1ccc(S(=O)(=O)N2CCCCC2)s1	38*	7	10	5	7	68*	29*
SMILES	rCAG binder	TCR-CD3 inh	SIAE primary	PRMT1 FP inh	ABHD4 inh	rCAG bind conf	DNA CAG counter	others
Cc1noc(NS(=O)(=O)c2ccc(N/C=C\C(=O)c3cccc4ccccc34)cc2)c1C	72*	3	-13	-1	-4	81*	46*
COc1ccc(N(CC(=O)Nc2cc(C)ccc2C)S(=O)(=O)c2c(C)[nH]c(=O)[nH]c2=O)cc1	14	6	-4	-4	2	x	x
Cc1nnc(C)n1N=Cc1ccc(O)cc1O	1	x	8	2	7	x	x
Cc1ccc(S(=O)(=O)/N=C2/NC(=O)/C(=C/c3ccccc3)S2)cc1	84*	2	-22	2	-41	71*	30*	dCAG dye DR=4.9*
CCCS(=O)(=O)NC(=O)C1(C)CCCN(C(=O)c2ccc(SC(F)(F)F)cc2)C1 (stereo unspecified)	9	0	0	0	1	x	x
CCC(C)C(=O)Nc1ccc(S(=O)(=O)Nc2nccs2)cc1 (stereo unspecified)	2	-6	0	5	-5	x	x
CC(C)(C)OC(=O)NCc1ccccc1/C=C/S(=O)(=O)NCCc1ccccc1	0	x	-2	0	-7	x	x
NS(=O)(=O)c1ccc(-c2ccc(/C=C3\C(=O)Nc4cc(Cl)ccc43)o2)cc1	46*	0	-1	15	-4	26	21*
C=CCN(Cc1ccc(OC)cc1OC)C(C#Cc1ccccc1)c1ccccc1 (stereo unspecified)	x	x	-1	3	-5	x	x
O=C(C1CC1)C1(C(=O)N2CCOCC2)CC(c2ccccn2)=NO1 (stereo unspecified)	1	x	3	-2	-5	x	x
O=C(c1cc(Cl)cc(Cl)c1)N1CC[C@H]2[C@H](CCCN2Cc2cc(F)cc(F)c2)C1	-1	x	4	-4	-4	x	x
Cc1cc(/C=N/NC(=O)C(O)(c2ccccc2)c2ccccc2)c(C)n1-c1cccc(C(=O)O)c1	41*	8	0	5	22	58*	26*
COc1cc(/C=C2\SC(=O)N(c3ccccc3Cl)C2=O)cc([N+](=O)[O-])c1O	55*	-8	-2	8	7	58*	18*

High-throughput results from PubChem BioAssay.
